We go through one compound from article PMC6071421 (Journal of investigative medicine : the official …, 2017).

The target of the assay is T1, FFA2 (GPR43; Ffar2) (Mus musculus, UniProt Q8VCK6).
T1 sequence (Q8VCK6 1-330): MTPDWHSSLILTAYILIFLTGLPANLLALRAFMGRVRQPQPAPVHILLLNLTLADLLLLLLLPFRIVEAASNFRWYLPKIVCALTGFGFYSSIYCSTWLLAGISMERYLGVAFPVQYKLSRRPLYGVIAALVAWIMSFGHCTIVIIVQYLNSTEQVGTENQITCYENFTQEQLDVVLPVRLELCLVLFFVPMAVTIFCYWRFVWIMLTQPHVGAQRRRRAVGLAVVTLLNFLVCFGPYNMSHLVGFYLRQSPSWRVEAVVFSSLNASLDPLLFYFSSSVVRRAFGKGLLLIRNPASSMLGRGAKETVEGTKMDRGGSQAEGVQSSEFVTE
Nature of the assay: Ca2+ mobilization, Fluo-8, fluorometric imaging plate reader, beta TC3 cells. The assay is classed as cell-based. The note with it: agonist; endogenous receptor in beta TC3 cells; N = 13. The method, boiled down:
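Mouse βTC3 β cells (express Ffar2 but not Ffar3) loaded with 5 μM Fluo-8 for 60 min at 37°C. Test compounds were added as serial dilutions, each concentration in quadruplicate, and fluorescence was read on a FLIPR. Response was delta F/f: (post-stimulation max − pre-stimulation min)/pre-stimulation min. pEC50 and Emax came from non-linear regression. Experiments were repeated in triplicate.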
A general note: A change in cytosolic calcium serves as a functional read-out for many receptors and channels.

For the compound `CC(=O)O` [Acetate], the pEC50 was 2.32±0.21 -log M.
